Screens as filed in PubChem BioAssay.
Shown are actives, neighbours in structure and some others; about 2.3% of the full set was active somewhere.
LMPTP block: blocks human LMPTP phosphatase; AID 651560; inhibition, % at 20 µM; actives 0.22% (n = 360,000); recombinant LMPTP-A, OMFP fluorogenic substrate, fluorescence intensity; P24666;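 active = compounds that cut the enzyme signal by at least half of the control window in the single-dose screen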;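 also: plate controls were DMSO wells with enzyme plus substrate for no effect and substrate without enzyme for full effect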
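Buffer or medium: Bis-Tris pH 6.0, DTT, detergent; Assay system: LMPTP-A enzyme; Quantity: 0.625 nM enzyme; Detection: endpoint fluorescence intensity; Times: 50 min dark incubation at room temperature; Controls: substrate-only low control, DMSO enzyme-plus-substrate high control; Doses: single 20 µM dose; Read-out: percent inhibition versus substrate-only and uninhibited controls; Reagent: 400 µM OMFP.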
SUMO1-SIM PPI: SUMO1-SIM interaction modulation. actives 0.33% (n = 360,000). SUMO1 binding to a labelled peptide, TR-FRET, 1 h. inhibition, % at 20 µM; in the data active = inhibition above about 37%
Target sequence (P63165 whole entry, looked up): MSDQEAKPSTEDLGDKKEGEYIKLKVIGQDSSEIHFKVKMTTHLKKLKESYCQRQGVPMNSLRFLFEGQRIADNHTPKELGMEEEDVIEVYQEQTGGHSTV
DNMT1 block: DNMT1 (human) enzyme inhibition | AID 588458 | inhibition (reported as % activation of signal), % at 10 µM | actives 0.83% (n = 360,000) | P26358 | DNMT1 molecular beacon, Hinp1I cleavage, fluorescence; in the data active = inhibition above about 50%
STEP inh: inhibitors of human striatal-enriched phosphatase STEP. P54829. recombinant STEP, OMFP fluorogenic substrate, fluorescence. inhibition, % at 20 µM. actives 0.25% (n = 360,000);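 active = inhibition at 20 µM, scaled per plate between control wells, above about 37%, limit read from the data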;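 also: 0% = DMSO with enzyme and substrate and 100% = substrate only without enzyme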
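Measure: Control-normalized % inhibition with plate pattern correction | Test system: STEP phosphatase, cell-free reaction | Medium: pH 6.0 Bis-Tris with DTT and Tween 20 | Technique: Fluorescence, 480/540 nm | Times: Reaction 20 min, ambient temperature | Doses: Single compound dose of 20 µM, 1% DMSO final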
Rpn11 block: blocks the human proteasome subunit Rpn11; human 26S proteasome, Ub4-pepOG fluorescence polarization; 20S core pre-blocked with epoxomicin; inhibition, % at 20 µM; actives 0.59% (n = 360,000); AID 588493;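 active = inhibition at 20 µM, scaled to each plate's controls, above about 33%, limit read from the data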
Target sequence (O00487 whole entry, looked up): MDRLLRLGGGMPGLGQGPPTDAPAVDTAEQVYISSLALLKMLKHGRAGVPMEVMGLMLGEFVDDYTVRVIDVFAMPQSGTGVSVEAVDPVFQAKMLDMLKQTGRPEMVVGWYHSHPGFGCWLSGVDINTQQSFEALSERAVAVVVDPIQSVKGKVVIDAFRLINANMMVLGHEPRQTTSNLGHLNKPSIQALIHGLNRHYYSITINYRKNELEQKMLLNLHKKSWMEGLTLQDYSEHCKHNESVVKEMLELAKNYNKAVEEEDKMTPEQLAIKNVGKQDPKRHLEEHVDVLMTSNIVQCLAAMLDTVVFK
Scp-1 inhibitor: Scp-1 (human) phosphatase inhibition | Recombinant Scp1, phosphopeptide, malachite green phosphate absorbance | actives 0.88% (n = 340,000) | Q9GZU7 | AID 493091 | inhibition, % at 20 µM;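 active = inhibition above about 50% at 20 µM, limit read from the data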;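 also: plate controls were DMSO wells with enzyme for no effect and wells lacking enzyme for full effect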
Target sequence (Q9GZU7 76-261 limits assumed): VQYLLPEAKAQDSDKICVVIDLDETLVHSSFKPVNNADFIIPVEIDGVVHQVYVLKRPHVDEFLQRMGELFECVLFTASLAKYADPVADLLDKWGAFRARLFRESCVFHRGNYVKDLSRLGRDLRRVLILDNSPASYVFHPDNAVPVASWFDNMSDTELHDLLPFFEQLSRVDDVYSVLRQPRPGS
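assay system = SCP-1 phosphatase catalytic domain, residues 76-261 | buffer or medium = 50 mM Tris acetate pH 5.5, 0.005% Tween-20, 10 mM MgCl2 | incubation = enzyme reaction 45 min at room temperature, colour 5 min, stabilisation 30 min | signal = Phosphate-binding colour reagent, absorbance read at 630 nm | measure = % inhibition at 20 µM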
Scp-1 conf: Scp-1 (human) inhibition, single-dose confirmed; shares compounds with Scp-1 inhibitor; recombinant SCP-1 catalytic domain, phosphate release, malachite green absorbance; inhibition, % at 20 µM; actives 61% (n = 2,500); AID 540281;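 also: plate controls were DMSO with enzyme for no effect and buffer wells lacking enzyme for full effect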
Scp-1 MG ctr: colorimetric interference in Scp-1 counter-screen; shares compounds with Scp-1 inhibitor; Colorimetric interference counterscreen, malachite green absorbance 630 nm; apparent inhibition (interference), % at 20 µM; 2,500 tested, under 10 active;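 also: compounds added after enzyme reaction finished so only phosphate colour detection is probed; plate controls were DMSO wells with completed Scp-1 reaction for no effect and substrate wells lacking enzyme for full effect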
Scp-1 Tm shift: binds human Scp-1, shifting its melting temperature. actives 25% (n = 1,500). thermal shift relative to vanadate control, % at 40 µM. shares compounds with Scp-1 inhibitor. Recombinant SCP1, Sypro Orange thermal shift Tm. AID 540329;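 active = substances whose mean melting-temperature shift, as a percentage of the reference inhibitor's shift, reaches about 5.3%, limit read from the data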;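 also: 0% = Tm of DMSO wells and 100% = Tm with sodium orthovanadate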
Beacon interf DR: shows spectral interference in the DNMT1 beacon assay | 200 tested, under 10 active | shares compounds with DNMT1 block | molecular beacon fluorescence, spectral interference counter-screen | IC50, µM; call rule not given here
DNMT1 inh conf: confirmation of human DNMT1 inhibitors. shares compounds with DNMT1 block. DNMT1 molecular beacon HinP1I cleavage, fluorescence. inhibition, % at 10 µM. actives 8% (n = 2,300). AID 602385;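 active = average inhibition of at least 30% in the single-concentration confirmation test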
DNMT1 interf: counter-screen for DNMT1 inhibitors: spectral interference; AID 602387; activation (fluorescence interference), % at 10 µM; shares compounds with DNMT1 block; DNMT1 molecular beacon spectral interference counterscreen, fluorescence 485/520; actives 1% (n = 2,300);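 active = activation of at least 30% at 10 µM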;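 also: DNMT1 catalytic domain with a HinP1I cleavage step and a FAM/dabcyl DNA beacon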
Active calls of the source: *; / = no result given.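 The calls were made as follows, unless noted: active = inhibition of at least 30% at 20 µM; inactive = the rest.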

SMILES	LMPTP block	SUMO1-SIM PPI	DNMT1 block	STEP inh	Rpn11 block	Scp-1 inhibitor	Scp-1 conf	Scp-1 MG ctr	Scp-1 Tm shift	DNMT1 inh conf	DNMT1 interf	others
CCOC(=O)Cc1csc(SCC(=O)Nc2sc3c(c2C(N)=O)CCC3)n1	17	31	95*	8	9	83*	68*	-15	6.6*	11	-3
COc1ccc(OC)c([N+](=O)[O-])c1C(N)=O	14	5	75*	21	-18	68*	62*	-7	-10	2	-2
CCOc1ncccc1C(=O)NCC(c1ccccc1)N(C)C (configuration not stated)	-7	-4	-1	-3	-6	-5	/	/	/	/	/
CC(=O)c1sc(Nc2ccc3c(c2)OCO3)nc1C	1	-29	6	2	-9	/	/	/	/	/	/
O=C(CSc1nnc(-c2ccco2)o1)c1ccccc1	1	1	1	5	13	-2	/	/	/	/	/
O=C(Nc1nccs1)c1cc(-c2ccco2)nc2ccccc12	21	1	55*	-2	-26	50*	60*	-10	8.6*	16	-1
CCOC(=O)Cc1csc(SCC(=O)Nc2nccs2)n1	1	1	1	2	3	-3	/	/	/	/	/
COCCN1C(=O)CS/C1=C(/C#N)C(=O)NCc1ccco1	-1	-5	-1	-5	7	-2	/	/	/	/	/
CC(=O)Nc1ccc(S(=O)(=O)NCC(=O)NNC(=O)COc2ccccc2Cl)cc1	-1	-1	1	0	2	-3	-25	-26	/	/	/
Cc1noc(C)c1NC(=O)N(C)C[C@H]1Oc2c(NC(=O)C3CC3)cccc2C(=O)N([C@H](C)CO)C[C@@H]1C	0	9	3	0	2	0	/	/	/	/	/
CCN(CC)C(=O)CSc1ncnc2c(-c3cccs3)nsc12	45	24	97*	4	13	76*	61*	-15	6.0*	5	6
CC(=O)OCC1=C(C(=O)O)N2C(=O)C(NC(=O)c3ccc(COc4cccc(Cl)c4Cl)o3)C2SC1 (configuration not stated)	9	15	88*	2	5	53*	66*	-15	4	41*	4	Beacon interf DR=>99
Cc1ccc(C(=O)NN2CC(O)=C(c3nc(-c4cccc([N+](=O)[O-])c4)cs3)C2=N)cc1	13	1	80*	20	1	75*	43*	-7	6.1*	39*	-2	Beacon interf DR=>99
C[C@@H]1COC(=O)[C@H](Cc2ccc(F)cc2)C/C=C\C[C@@H](CC(=O)N[C@H](CO)Cc2ccccc2)C(=O)N1	2	8	0	0	-2	12	/	/	/	/	/
COCCCn1c(=NC(=O)c2ccccc2)c(C#N)cc2c(=O)n3cccc(C)c3nc21	3	-9	38	2	-109	-3	/	/	/	/	/
Cc1nn(-c2ccc(F)cc2)c(Cl)c1/C=N/NC(=O)c1cccc(S(=O)(=O)N2CCCC2)c1	3	1	75*	14	14	50*	35*	-10	-16	0	-9
CCCNC(=O)C1(C)CCN(Cc2ccc(-n3ccnc3)cc2)C1 (configuration not stated)	4	-3	1	6	-2	/	/	/	/	/	/
O=C([O-])c1ccccc1-[n+]1c(-c2ccccc2)cc(-c2ccccc2)cc1-c1ccccc1	25	-15	1	0	-7	8	/	/	/	/	/
COc1cc(OC)c(OC)cc1CNCCNC(=O)c1ccco1	-2	5	-2	0	7	-3	/	/	/	/	/
Cc1ccccc1C(=O)N1CC(=O)Nc2ccc(F)cc2C1c1ccccc1 (configuration not stated)	0	8	1	-3	-1	-16	/	/	/	/	/
Cc1ccccc1NC(=O)CCN1CCc2ccccc2C1	2	-7	-5	-4	-1	-7	/	/	/	/	/
O=C(N/N=C/c1ccccn1)NC12CC3CC(CC(C3)C1)C2	0	-2	1	-1	3	2	/	/	/	/	/
O=C(/C=C/c1ccco1)OCC(=O)N1CCCCC1	15	-14	50*	41*	-11	96*	51*	-20	-8	-1	0
C=CCN1C(=O)/C(=C2/Sc3ccccc3N2CCCS(=O)(=O)O)SC1=S	6	13	67*	11	4	86*	64*	-20	13*	3	1
Cc1cc(C=O)c(C)n1-c1cc(C(=O)O)cc(C(=O)O)c1	0	3	89*	12	-5	55*	52*	-18	-16	13	24
SMILES	LMPTP block	SUMO1-SIM PPI	DNMT1 block	STEP inh	Rpn11 block	Scp-1 inhibitor	Scp-1 conf	Scp-1 MG ctr	Scp-1 Tm shift	DNMT1 inh conf	DNMT1 interf	others
COc1ccc(CNC(=O)CN(Cc2ccco2)C(=O)CCC(=O)Nc2ccccn2)cc1	1	-1	12	1	0	-3	/	/	/	/	/
CC(C)(C)OC(=O)NCc1ccc(NC(=O)c2nc[nH]c2C(=O)NCCCCCCNC(=O)c2[nH]cnc2C(=O)Nc2ccc(CNC(=O)OC(C)(C)C)cc2)cc1	8	7	15	0	7	-5	/	/	/	/	/
O=C(O)c1cc(-c2ccco2)nc2ccccc12	-1	8	61*	-1	-78	59*	43*	-18	-3	1	-2
O=P(c1ccccc1)(c1ccccc1)c1cc(S(=O)(=O)O)ccc1O	29	15	83*	98*	-4	88*	60*	-13	-18	3	-1
Cc1nc2c(c(=O)n1CCC1=CCCCC1)c1nc3ccccc3nc1n2/N=C/c1ccco1	32	26	76*	4	-18	58*	41*	-9	6.1*	1	-1
CC(C)(C)c1ccc(C(=O)Nc2nnc(Cc3c[nH]c4ccccc34)s2)cc1	0	1	-17	-2	5	-2	/	/	/	/	/
O=C1Nc2ccc(S(=O)(=O)NCc3ccco3)c3cccc1c23	3	11	63*	-7	14	56*	70*	2	-3	1	78*
